Data taken from ChEMBL document CHEMBL4715736, “Identification of anticancer agents based on the thieno[2,3-b]pyridine and 1H-pyrazole molecular scaffolds” (2016).

What was measured:
Format in all cases: functional
SF-295 [1] = test: Growth inhibition of human SF-295 cells assessed as cell growth at 1 uM incubated for 48 hrs by sulforhodamine B assay relative to control; settings: read-out: Activity
NCI/ADR-RES [2] = test: Growth inhibition of human NCI/ADR-RES cells assessed as cell growth at 0.1 uM incubated for 48 hrs by sulforhodamine B assay relative to control; settings: read-out: Activity
SNB-19 = test: Growth inhibition of human SNB-19 cells incubated for 48 hrs by sulforhodamine B assay
Method in brief: (§1)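 NCI DTP 60-line human tumour panel. Dose-response curves were run only for ligands active in the initial 10 µM screen. GI50 (concentration giving 50% of maximal inhibition of proliferation) and TGI (concentration giving total growth inhibition) were derived from these curves.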

U-251 [3] = test: Growth inhibition of human U-251 cells incubated for 48 hrs by sulforhodamine B assay; method in brief: as §1
SK-MEL-5 [4] = test: Growth inhibition of human SK-MEL-5 cells assessed as cell growth at 1 uM incubated for 48 hrs by sulforhodamine B assay relative to control; settings: read-out: Activity
U-251 [5] = test: Growth inhibition of human U-251 cells assessed as cell growth at 0.1 uM incubated for 48 hrs by sulforhodamine B assay relative to control; settings: read-out: Activity
MOLT-4 = test: Growth inhibition of human MOLT-4 cells assessed as cell growth at 0.01 uM incubated for 48 hrs by sulforhodamine B assay relative to control; settings: read-out: Activity
HCT-116 [6] = test: Growth inhibition of human HCT-116 cells assessed as cell growth at 0.01 uM incubated for 48 hrs by sulforhodamine B assay relative to control; settings: read-out: Activity
SN12C = test: Growth inhibition of human SN12C cells assessed as cell growth at 100 uM incubated for 48 hrs by sulforhodamine B assay relative to control; settings: read-out: Activity
SR [7] = test: Growth inhibition of human SR cells assessed as cell growth at 100 uM incubated for 48 hrs by sulforhodamine B assay relative to control; settings: read-out: Activity
COLO 205 = test: Growth inhibition of human COLO 205 cells assessed as cell growth at 0.01 uM incubated for 48 hrs by sulforhodamine B assay relative to control; settings: read-out: Activity
Method in brief: (§2)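 NCI Developmental Therapeutics Program NCI60 panel. Compounds that were active in the 10 µM one-dose screen went on to dose–response testing. Growth at each concentration is expressed relative to untreated control (100%). GI50 (concentration giving 50% of maximal inhibition of proliferation) and TGI (concentration giving total growth inhibition) were derived from the curves.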

HCT-15 [8] = test: Growth inhibition of human HCT-15 cells incubated for 48 hrs by sulforhodamine B assay
Method in brief: (§3)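 NCI60 panel at the NCI Developmental Therapeutics Program. Only compounds active in the 10 µM screen went to dose-response testing. GI50, the concentration giving 50% of maximal inhibition of proliferation, and TGI, the concentration giving total growth inhibition, were derived from the dose-response curves.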

RXF 393 = test: Growth inhibition of human RXF 393 cells assessed as cell growth at 1 uM incubated for 48 hrs by sulforhodamine B assay relative to control; settings: read-out: Activity
NCI/ADR-RES [9] = test: Growth inhibition of human NCI/ADR-RES cells assessed as cell growth at 0.01 uM incubated for 48 hrs by sulforhodamine B assay relative to control; settings: read-out: Activity
SR [10] = test: Growth inhibition of human SR cells incubated for 48 hrs by sulforhodamine B assay; method in brief: as §1
HCT-15 [11] = test: Growth inhibition of human HCT-15 cells assessed as cell growth at 0.1 uM incubated for 48 hrs by sulforhodamine B assay relative to control; settings: read-out: Activity
RPMI-8226 [12] = test: Growth inhibition of human RPMI-8226 cells assessed as cell growth at 0.1 uM incubated for 48 hrs by sulforhodamine B assay relative to control; settings: read-out: Activity
K562 = test: Growth inhibition of human K562 cells assessed as cell growth at 1 uM incubated for 48 hrs by sulforhodamine B assay relative to control; settings: read-out: Activity
OVCAR-4 = test: Growth inhibition of human OVCAR-4 cells assessed as cell growth at 1 uM incubated for 48 hrs by sulforhodamine B assay relative to control; settings: read-out: Activity
A549 [13] = test: Growth inhibition of human A549/ATCC cells assessed as cell growth at 100 uM incubated for 48 hrs by sulforhodamine B assay relative to control; settings: read-out: Activity; method in brief: as §2
TK-10 = test: Growth inhibition of human TK-10 cells assessed as cell growth at 0.01 uM incubated for 48 hrs by sulforhodamine B assay relative to control; settings: read-out: Activity
NCI-H522 [14] = test: Growth inhibition of human NCI-H522 cells assessed as cell growth at 0.01 uM incubated for 48 hrs by sulforhodamine B assay relative to control; settings: read-out: Activity
SF-295 [15] = test: Growth inhibition of human SF-295 cells assessed as cell growth at 0.1 uM incubated for 48 hrs by sulforhodamine B assay relative to control; settings: read-out: Activity
M14 [16] = test: Growth inhibition of human M14 cells assessed as cell growth at 100 uM incubated for 48 hrs by sulforhodamine B assay relative to control; settings: read-out: Activity
NCI-H522 [17] = test: Growth inhibition of human NCI-H522 cells assessed as cell growth at 0.1 uM incubated for 48 hrs by sulforhodamine B assay relative to control; settings: read-out: Activity
OVCAR-3 = test: Growth inhibition of human OVCAR-3 cells assessed as cell growth at 0.1 uM incubated for 48 hrs by sulforhodamine B assay relative to control; settings: read-out: Activity
CAKI-1 = test: Growth inhibition of human CAKI-1 cells incubated for 48 hrs by sulforhodamine B assay; settings: for CC50: read-out: LC50 (the source's name); method in brief: as §2
SK-MEL-5 [18] = test: Growth inhibition of human SK-MEL-5 cells assessed as cell growth at 100 uM incubated for 48 hrs by sulforhodamine B assay relative to control; settings: read-out: Activity
M14 [19] = test: Growth inhibition of human M14 cells incubated for 48 hrs by sulforhodamine B assay; method in brief: as §3
HCT-116 [20] = test: Growth inhibition of human HCT-116 cells assessed as cell growth at 0.1 uM incubated for 48 hrs by sulforhodamine B assay relative to control; settings: read-out: Activity
NCI-H460 = test: Growth inhibition of human NCI-H460 cells assessed as cell growth at 100 uM incubated for 48 hrs by sulforhodamine B assay relative to control; settings: read-out: Activity
A549 [21] = test: Growth inhibition of human A549/ATCC cells assessed as cell growth at 0.1 uM incubated for 48 hrs by sulforhodamine B assay relative to control; settings: read-out: Activity; method in brief: as §2
PC-3 = test: Growth inhibition of human PC-3 cells incubated for 48 hrs by sulforhodamine B assay; settings: for CC50: read-out: LC50 (the source's name); method in brief: as §1
MCF7 = test: Growth inhibition of human MCF7 cells assessed as cell growth at 0.01 uM incubated for 48 hrs by sulforhodamine B assay relative to control; settings: read-out: Activity
RPMI-8226 [22] = test: Growth inhibition of human RPMI-8226 cells assessed as cell growth at 100 uM incubated for 48 hrs by sulforhodamine B assay relative to control; settings: read-out: Activity

Structure (SMILES): Nc1c(C(=O)Nc2ccccc2)sc2nc3c(cc12)CN(Cc1ccccc1)CC3
- growth at 1 µM (SF-295 [1]): 90%
- growth at 0.1 µM (NCI/ADR-RES [2]): 101%
- GI50 (SNB-19): 18.3 µM
- LC50 (SNB-19): > 100 µM
- TGI (SNB-19): > 100 µM
- GI50 (U-251 [3]): 13.9 µM
- LC50 (concentration killing 50% of cells) (U-251 [3]): > 100 µM
- TGI (U-251 [3]): > 100 µM
- growth at 1 µM (SK-MEL-5 [4]): 95%
- growth at 0.1 µM (U-251 [5]): 98%
- growth at 0.01 µM (MOLT-4): 97%
- growth at 0.01 µM (HCT-116 [6]): 100%
- growth at 100 µM (SN12C): 47%
- growth at 100 µM (SR [7]): 19%
- growth at 0.01 µM (COLO 205): 100%
- GI50 (HCT-15 [8]): 24.7 µM
- LC50 (HCT-15 [8]): > 100 µM
- TGI (HCT-15 [8]): > 100 µM
- growth at 1 µM (RXF 393): 87%
- growth at 0.01 µM (NCI/ADR-RES [9]): 103%
- GI50 (SR [10]): 13.1 µM
- LC50 (SR [10]): > 100 µM
- TGI (SR [10]): > 100 µM
- growth at 0.1 µM (HCT-15 [11]): 97%
- growth at 0.1 µM (RPMI-8226 [12]): 99%
- growth at 1 µM (K562): 88%
- growth at 1 µM (OVCAR-4): 66%
- growth at 100 µM (A549 [13]): 17%
- growth at 0.01 µM (TK-10): 93%
- growth at 0.01 µM (NCI-H522 [14]): 89%
- growth at 0.1 µM (SF-295 [15]): 90%
- growth at 100 µM (M14 [16]): 35%
- growth at 0.1 µM (NCI-H522 [17]): 87%
- growth at 0.1 µM (OVCAR-3): 100%
- GI50 (CAKI-1): 19.7 µM
- TGI (CAKI-1): > 100 µM
- CC50 (CAKI-1): > 100 µM
- growth at 100 µM (SK-MEL-5 [18]): 16%
- GI50 (M14 [19]): 30.8 µM
- LC50 (concentration killing 50% of cells) (M14 [19]): > 100 µM
- TGI (M14 [19]): > 100 µM
- growth at 0.1 µM (HCT-116 [20]): 92%
- growth at 100 µM (NCI-H460): 8%
- growth at 0.1 µM (A549 [21]): 99%
- GI50 (PC-3): 27.1 µM
- TGI (PC-3): > 100 µM
- CC50 (PC-3): > 100 µM
- growth at 0.01 µM (MCF7): 93%
- growth at 100 µM (RPMI-8226 [22]): 42%

Structure (SMILES): CN1CCc2nc3sc(C(N)=O)c(N)c3c(-c3cccs3)c2C1
- growth at 1 µM (SF-295 [1]): 100%
- growth at 0.1 µM (NCI/ADR-RES [2]): 96%
- GI50 (SNB-19): 4.34 µM
- LC50 (SNB-19): > 100 µM
- TGI (SNB-19): > 100 µM
- GI50 (U-251 [3]): 3.18 µM
- LC50 (concentration killing 50% of cells) (U-251 [3]): > 100 µM
- TGI (U-251 [3]): > 100 µM
- growth at 1 µM (SK-MEL-5 [4]): 64%
- growth at 0.1 µM (U-251 [5]): 98%
- growth at 0.01 µM (MOLT-4): 99%
- growth at 0.01 µM (HCT-116 [6]): 100%
- growth at 100 µM (SN12C): 6%
- growth at 100 µM (SR [7]): -19%
- growth at 0.01 µM (COLO 205): 105%
- GI50 (HCT-15 [8]): 3.31 µM
- LC50 (HCT-15 [8]): > 100 µM
- TGI (HCT-15 [8]): > 100 µM
- growth at 1 µM (RXF 393): 55%
- growth at 0.01 µM (NCI/ADR-RES [9]): 100%
- GI50 (SR [10]): 1.8 µM
- LC50 (SR [10]): > 100 µM
- TGI (SR [10]): 7.31 µM
- growth at 0.1 µM (HCT-15 [11]): 106%
- growth at 0.1 µM (RPMI-8226 [12]): 121%
- growth at 1 µM (K562): 96%
- growth at 1 µM (OVCAR-4): 108%
- growth at 100 µM (A549 [13]): 9%
- growth at 0.01 µM (TK-10): 101%
- growth at 0.01 µM (NCI-H522 [14]): 96%
- growth at 0.1 µM (SF-295 [15]): 103%
- growth at 100 µM (M14 [16]): -27%
- growth at 0.1 µM (NCI-H522 [17]): 100%
- growth at 0.1 µM (OVCAR-3): 99%
- GI50 (CAKI-1): 2.82 µM
- TGI (CAKI-1): > 100 µM
- CC50 (CAKI-1): > 100 µM
- growth at 100 µM (SK-MEL-5 [18]): -42%
- GI50 (M14 [19]): 4.19 µM
- LC50 (concentration killing 50% of cells) (M14 [19]): > 100 µM
- TGI (M14 [19]): 19.4 µM
- growth at 0.1 µM (HCT-116 [20]): 102%
- growth at 100 µM (NCI-H460): 2%
- growth at 0.1 µM (A549 [21]): 95%
- GI50 (PC-3): 4.58 µM
- TGI (PC-3): > 100 µM
- CC50 (PC-3): > 100 µM
- growth at 0.01 µM (MCF7): 98%
- growth at 100 µM (RPMI-8226 [22]): 1%
